The values that follow come from ChEMBL document CHEMBL1122372, “Synthesis of aminomethyl-substituted cyclic imide derivatives for evaluation as anticonvulsants” (J Med Chem, 1983).

The source made the active and inactive calls. The rule behind the calls is not given here.

Data set [1] is filed under the species Mus musculus. Nature of the data set: Effective dose against maximal electroshock seizures in mice, at 0.5 h. It counts as functional. The method, boiled down: (§1)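 Phase II quantification in mice by the NINCDS Anticonvulsant Drug Development Program. Median effective dose against maximal electroshock-induced seizures, measured at the time of peak effect, 0.5 h. The 95% confidence intervals come from probit analysis.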
A general note: Protection in the maximal electroshock model is a classic sign of anticonvulsant action.

Data set [2] relates to Mus musculus. The data set is described as follows: Tested for anti maximal electroshock activity at 4 h; - denotes inactive up to 600 mg/kg. Details: dose 600 mg/kg. It counts as functional, organism-based. The method, boiled down: (§2)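 Phase I screen in mice run by the NINCDS Antiepileptic Drug Development Program. Four mice per dose, scored 0.5 and 4 h after dosing, for prevention of tonic hindlimb extension following maximal electroshock. Doses were 30, 100, 300 or 600 mg/kg. Activity is the lowest dose protecting at least one of four animals, provided a second trial confirms it.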

The test system of data set [3] is Mus musculus. The data set is described as follows: Anti-pentylenetetrazole activity at 0.5 h; - denotes inactive up to 600 mg/kg. It counts as functional, organism-based. Also on record: dose 600 mg/kg. The method, boiled down:
(§3)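 Phase I screen in mice run by the NINCDS Antiepileptic Drug Development Program. Four mice per dose, scored 0.5 and 4 h after dosing, for protection against seizures induced by 85 mg/kg subcutaneous pentylenetetrazole. Dose levels were 30, 100, 300 and 600 mg/kg. Activity is the lowest dose at which at least one of four animals is protected, confirmed in a second trial.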

Data set [4] deals with Mus musculus. Nature of the data set: Tested for anti-pentylenetetrazole activity in mice at 4 h; - denotes inactive up to 600 mg/kg. It counts as functional, organism-based. Also on record: dose 600 mg/kg. In a few lines: as §3
Data set [5] is described as follows: Tested for neurotoxicity in rotarod test. It counts as toxicity, organism-based. Conditions: mouse, in vivo. The method, boiled down:
(§4)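 Phase I rotarod neurotoxicity in mice, run by the NINCDS Antiepileptic Drug Development Program. Doses were 30, 100, 300 or 600 mg/kg. Deaths from respiratory depression were counted among four animals given 600 mg/kg.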
(In the rotarod test animals must keep their balance on a rotating rod.)

For data set [6], the system named is Mus musculus. Nature of the data set: Tested for rotarod neurotoxicity, number of deaths from respiratory depression among four animals given a dose 600 mg/kg was reported. Conditions: in vivo.
Data set [7] has as its system Mus musculus. Nature of the data set: Tested for anti maximal electroshock activity at 0.5 hr […]; += Compound is active at 300 mg/kg. It counts as functional, organism-based. The method, boiled down:
as §2

Data set [8] has as its system Mus musculus. Nature of the data set: Anti-pentylenetetrazole activity at 0.5 hr in mice […]; += Compound is active at 300 mg/kg. It counts as functional, organism-based. In a few lines:
as §3

The subject of data set [9] is Mus musculus. Nature of the data set: Tested for rotarod neurotoxicity, number of deaths from respiratory depression among four animals given a dose 600 mg/kg was reported; inactive. It counts as functional.
The species entered for data set [10] is Mus musculus. Nature of the data set: (§5) Effective dose against maximal electroshock seizures in mice, at 0.5 hr. It counts as functional. The method, boiled down: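 Phase II quantification in mice under the NINCDS Antiepileptic Drug Development Program. Protection against maximal electroshock, scored as prevention of tonic hindlimb extension, was measured at the time of peak effect, 0.5 h after dosing. Median effective dose was derived by probit analysis with 95% confidence intervals.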

For data set [11], the species on record is Mus musculus. The description is as §5. It counts as functional. In a few lines: as §1
The source holds these as a separate data set.

Data set [12] has as its system Mus musculus. The data set is described as follows: Anti-pentylenetetrazole activity; - denotes inactive up to 600 mg/kg. It counts as functional, organism-based. Details: dose 600 mg/kg. The method, boiled down: as §3
In data set [13] the test system is Mus musculus. The data set is described as follows: Tested for rotarod neurotoxicity, number of deaths from respiratory depression among four animals given a dose 600 mg/kg was reported. It counts as organism-based. Also on record: dose 600 mg/kg. Conditions: in vivo.
Data set [14] is described as follows: Tested for Neurotoxicity in rotarod test. It counts as toxicity, organism-based. Conditions: mouse, in vivo. The method, boiled down:
as §4

In data set [15] the test system is Mus musculus. Nature of the data set: Tested for anti maximal electroshock activity at 4 h; += Compound is active at 300 mg/kg. It counts as functional, organism-based. Also on record: dose 300 mg/kg. The method, boiled down: as §2
The nature of data set [16]: Tested for rotarod neurotoxicity at dose 300 mg/kg. Details: dose 300 mg/kg. Conditions: mouse, in vivo. It counts as organism-based. The method, boiled down: as §4
The subject of data set [17] is Mus musculus. Nature of the data set: Tested for anti maximal electroshock activity at 0.5 hr at dose 100 mg/kg; ++=Compound is active at 100 mg/kg. It counts as functional, organism-based. In a few lines:
as §2

Data set [18] deals with Mus musculus. Nature of the data set: Anti-pentylenetetrazole activity at 0.5 hr in mice […]; +=Compound is active at 300 mg/kg. It counts as functional, organism-based. The method, boiled down: as §3
The subject of data set [19] is Mus musculus. The data set is described as follows: Tested for rotarod neurotoxicity, number of deaths from respiratory depression among four animals given a dose 600 mg/kg was reported.

What is called ED50 is the dose that gives a 50% effect, or the effect in half of the subjects. A lower ED50 goes with an effect at a small dose. Broadly, the TD50 is the dose at which the toxic effect under study appears in half of the subjects. With `Cl.NCC1CC(=O)N(Cc2ccccc2)C1=O` (stereo not given), it took a dose of 108 mg/kg to reach the 50% effect level in data set [1] (ED50). In addition, in data set [2], the MES entry was “Not toxic”. For the same compound, the PTZ result in [3] and in [4] was “Not toxic” in each case. In [5], this compound had a TD50 of 268 mg/kg. Moreover, the NT in data set [6] is listed as 4.
Regarding `CC(=O)NCC1CC(=O)N(Cc2ccccc2)C1=O` (stereo not given), the figures for the MES result in data set [7] and in [2] were “active at 300 mg/kg” and “Not toxic”, respectively. In addition, the PTZ result in data set [8] was “active at 300 mg/kg”; in data set [4] it was “Not toxic”. For the same compound, the NT in data set [9] is 0.
Compound `CN1C(=O)CC(c2ccccc2)C1=O` (stereo not given) [PHENSUXIMIDE] gave an ED50 in data set [10] of 112 mg/kg.
In [11], `O=C1CC(CNCc2ccccc2)C(=O)N1Cc1ccccc1` (stereo not given) showed a median effective dose (ED50) of 136 mg/kg. Besides, the MES result in data set [2] is “Not toxic”. The PTZ result in data set [12] and in [4] was “Not toxic” each time. This compound returned an NT in [13] of 4. This compound also yielded a TD50 in data set [14] of 267 mg/kg.
Consider `CC1(CN)CC(=O)N(Cc2ccccc2)C1=O` (stereo not given), for which the ED50 in [1] is 66.4 mg/kg. Further, the MES entry in data set [15] was “active at 300 mg/kg”. For the same compound, the PTZ result in data set [3] and in data set [4] was “Not toxic” each time. In addition, in [16], the TD50 was determined as 228 mg/kg. Besides, in data set [6], the NT is 2.
Turning to `CC(=O)NCC1(C)CC(=O)N(Cc2ccccc2)C1=O` (stereo not given), the MES entry was “active at 100 mg/kg” in [17] and “Not toxic” in data set [2]. The PTZ entry in data set [4] was “Not toxic”; in [18], “active at 300 mg/kg”. This compound also displayed an NT in data set [19] of 0.
As to `CN1C(=O)CC(C)(c2ccccc2)C1=O` (stereo not given) [METHSUXIMIDE], in data set [10], it took a dose of 76.3 mg/kg to reach the 50% effect level (ED50).
